The text below walks through data of ChEMBL document CHEMBL4184228, “Reversed isoniazids: Design, synthesis and evaluation against Mycobacterium tuberculosis” (Bioorg Med Chem, 2018).

In data set [1] the test system is Mycobacterium tuberculosis. The data set can be described thus: Antimycobacterial activity against isoniazid mono-resistant Mycobacterium tuberculosis isolate R4965 by two fold serial dilution based fluorescence assay. Format: functional. The gist of the method: (§1)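 MGIT 960 (BACTEC) broth assay in 7H9 with 1% OADC and 0.05% Tween 80. Compounds are 10 mM DMSO stocks, two-fold serially diluted, final DMSO ≤1.2%, top concentration 10 µM. Tubes incubated at 37°C with growth units read daily. MIC99 is set against a 1% drug-free growth control tube.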

Data set [2] can be described thus: Selectivity index, ratio of IC50 for CHO cells to MIC99 for isoniazid mono-resistant Mycobacterium tuberculosis isolate R5401. The class given is toxicity. The following applies: hamster, read-out: Selectivity Index.
For data set [3], the system named is Mycobacterium tuberculosis. The data set is described as follows: Antimycobacterial activity against isoniazid mono-resistant Mycobacterium tuberculosis isolate R73 by two fold serial dilution based fluorescence assay. Format: functional. The gist of the method:
as §1

Data set [4] deals with Mycobacterium tuberculosis. The data set is described as follows: Antimycobacterial activity against isoniazid mono-resistant Mycobacterium tuberculosis isolate R5401 by two fold serial dilution based fluorescence assay. The class given is functional. The gist of the method:
as §1

Data set [5] deals with Mycobacterium tuberculosis variant bovis BCG. The data set is described as follows: Inhibition of efflux pump in Mycobacterium bovis BCG infected in macrophages assessed as accumulation of ethidium bromide at 50 uM by measuring increase in fluorescence intensity after 1 hr by flow cytometric assay relative to control. Set-up: Activity: scale not given: the % may be the effect or the level left. On the technique in general: Flow cytometry measures light scatter and fluorescence of single cells or particles in a stream.

Data set [6] shares this test system. The data set is described as follows: Potency index, ratio of compound effect to CPZ effect for inhibition of efflux pump in Mycobacterium bovis BCG.
Data set [7] shares this test system. The data set is described as follows: Inhibition of efflux pump in Mycobacterium bovis BCG infected in macrophages assessed as accumulation of ethidium bromide at 25 uM by measuring increase in fluorescence intensity after 1 hr by flow cytometric assay. Set-up: Activity: scale not given: the % may be the effect or the level left.
Data set [8] has the same test system. The data set is described as follows: Inhibition of efflux pump in Mycobacterium bovis BCG infected in macrophages assessed as accumulation of ethidium bromide at 10 uM by measuring increase in fluorescence intensity after 1 hr by flow cytometric assay. On the set-up: scale not given: the % may be the effect or the level left.
Data set [9] is described as follows: Selectivity ratio of MIC99 for Mycobacterium tuberculosis H37Rv to MIC99 for isoniazid mono-resistant Mycobacterium tuberculosis isolate R5401. The class given is functional.

Values after ≈ are worked out from the molar mass of the structure shown. Active and inactive are the calls of the source. The calls are words filed in the database; no cut-off is given here.

In general, MIC99 refers to the lowest concentration that inhibits either 99% of growth or 99% of the strains tested, depending on the study.

Regarding `O=C(NNCCCN1CCC(=C2c3ccccc3Sc3ccccc32)CC1)c1ccncc1`, the MIC99 in [1] is greater than 10 µM; in data set [3] it was greater than 10 µM; in data set [4], 2.5 µM (≈ 1.14 µg/mL). Besides, the selectivity ratio in data set [2] is 60.8.

For `O=C(NNCCCN1c2ccccc2CCc2ccccc21)c1ccncc1`, the MIC99 in data set [1], in [3] and in data set [4] was greater than 10 µM in each case. In addition, the inhibition result in [5] was “Active”.

For the compound `O=C(NNCCCN1CCC(=C2c3ccccc3Sc3ccc(Cl)cc32)CC1)c1ccncc1`, the MIC99 was greater than 10 µM in data set [1], greater than 10 µM in [3] and 1.25 µM (≈ 0.614 µg/mL) in data set [4]. The selectivity ratio in data set [2] was 237.

For the compound `O=C(NNCCCN1CCN(C(c2ccccc2)(c2ccccc2)c2ccccc2)CC1)c1ccncc1`, the MIC99 is greater than 10 µM in [1], greater than 10 µM in data set [3] and 2.5 µM (≈ 1.26 µg/mL) in data set [4]. In [2], the selectivity ratio worked out at 78.1.

As for `O=C(NNCCCN1c2ccccc2Sc2ccccc21)c1ccncc1`, the MIC99 in [1], in data set [3] and in data set [4] was greater than 10 µM throughout. For the same compound, in [5], the inhibition result is “Active”.

Take `O=C(NNCCCNCCCN1c2ccccc2Sc2ccc(Cl)cc21)c1ccncc1`: the MIC99 in data set [1], in data set [3] and in data set [4] was greater than 10 µM each time.

Take `NNC(=O)c1ccncc1` [ISONIAZID]: the inhibition entry in [5] is “Active”. Further, the selectivity ratio in [2] is greater than 35. The compound further returned an MIC99 in data set [4] of 2.5 µM (≈ 0.343 µg/mL).

As for `O=C(NNCCCN1CCN(CC(O)(c2ccccc2)c2ccccc2)CC1)c1ccncc1`, the MIC99 in data set [1] is greater than 10 µM; in data set [3], greater than 10 µM; in data set [4], 2.5 µM (≈ 1.15 µg/mL). The selectivity ratio in data set [2] is 139.

For `O=C(NNCCCN1c2ccccc2Sc2ccccc21)c1ccccc1`, the MIC99 in [1] and in data set [3] was greater than 10 µM in each case. Also, in data set [5], the Activity was in the range of 40 to 90%. The Ratio in data set [6] was 2.

Regarding `O=C(NNCCCN1c2ccccc2Sc2ccc(Cl)cc21)c1ccncc1`, the MIC99 in data set [1], in data set [3] and in data set [4] was greater than 10 µM in each case. Moreover, the Activity in data set [7] was 40 to 90%. Besides, the Ratio in data set [6] was determined as 2.

Regarding `O=C(NNCCCN1CCC(N2c3ccccc3Sc3ccc(Cl)cc32)CC1)c1ccncc1`, the MIC99 in [1] was greater than 10 µM; in [3] it was greater than 10 µM; in data set [4], 1 µM (≈ 0.494 µg/mL). The Activity in [8] is 40 to 90%. Besides, the Ratio in data set [6] stood at 2. Further, the selectivity ratio in data set [2] is 37.

Consider `O=C(NNCCCN1CCC(=C2c3ccccc3C=Cc3ccccc32)CC1)c1ccncc1`, for which the MIC99 is greater than 10 µM in data set [1], greater than 10 µM in data set [3] and 2.5 µM (≈ 1.13 µg/mL) in data set [4]. The selectivity ratio in data set [2] was 59.2.

With `O=C(NNCCCN1CCN(C(c2ccccc2)c2ccccc2)CC1)c1ccncc1`, the MIC99 in data set [1] was greater than 10 µM; in [3], greater than 10 µM; in data set [4], 2.5 µM (≈ 1.07 µg/mL). In addition, the selectivity ratio in data set [2] was found to be 19.3. Also, the Ratio in data set [9] came to 2.

As for `O=C(NNCCCN1c2ccccc2Sc2ccc(Cl)cc21)c1ccccc1`, the MIC99 in [1] and in data set [3] was greater than 10 µM throughout. For the same compound, the Activity in data set [5] was in the range of 40 to 90%. In addition, the Ratio in data set [6] was 2.

For `CN(C)CCCN1c2ccccc2Sc2ccc(Cl)cc21` [CHLORPROMAZINE], the inhibition entry in [7] was “Active”.

Regarding `O=C(NNCCCN1CCC(N2c3ccccc3Sc3ccccc32)CC1)c1ccncc1`, the MIC99 was greater than 10 µM in [1], greater than 10 µM in data set [3] and 2.5 µM (≈ 1.15 µg/mL) in data set [4]. Besides, in data set [2], the selectivity ratio was found to be 48.8. The Ratio in [9] came out at 2.

`O=C(NNCCCN1CCN(C2c3ccccc3CCc3ccccc32)CC1)c1ccncc1`: the MIC99 in [1], in data set [3] and in data set [4] was greater than 10 µM each time.

Consider `O=C(NNCCCNCCCN1c2ccccc2Sc2ccccc21)c1ccncc1`, for which the MIC99 in [1], in data set [3] and in [4] was greater than 10 µM throughout.
